The EternaBench riboswitch data

Tested on: MS2 coat protein
Assay: apparent Kd, MS2 coat protein; higher = weaker binding; RNA-MaP array; FMN 200 µM where present
Summary of the method: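 Green signal was scaled to red-channel RNA signal and control-cluster median Fmax, and the apparent Kd was taken as the median of filtered per-cluster binding-curve fits. The binding series used SNAP-549-labelled MS2 coat protein from 0.7 or 1.5 nM, doubling to 3 µM, on designs transcribed by stalled E. coli RNA polymerase on Illumina sequencing-chip clusters. Each series ran without and then with constant ligand in 100 mM Tris-HCl pH 7.5, 80 mM KCl, 4 mM MgCl2, BSA, DTT, yeast tRNA and Tween-20.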

[1] = designed as: ON switch for flavin mononucleotide, no ligand
[2] = ligand present: flavin mononucleotide, designed as: ON switch for flavin mononucleotide
[3] = designed as: OFF switch for flavin mononucleotide, no ligand
[4] = ligand present: flavin mononucleotide, designed as: OFF switch for flavin mononucleotide

| Sequence | apparent Kd [1] [nM] | apparent Kd [2] [nM] | apparent Kd [3] [nM] | apparent Kd [4] [nM] |
| --- | --- | --- | --- | --- |
| AAACACGGACAUGAGGAUCACCCAUGUGGCGAAAGCCUUGGGAGAAGGAUAAAUAUAUAAUAAAAUUAGGAUAUUCAUACCGUG | 306 | 104 | – | – |
| UAUGAGCGAGGAUAUGCUUGGGACUGUCGGAAUGUGGCGGGACAUGAGGAUCACCCAUGUAGAAGGCGCGAGCG | – | – | 95.1 | 212 |
| AGAGAAUAGGUAGGAUAUCUUAAUAGAAAGAAUAGAGAAGGACCACAUGAGGAUCACCCAUGUGAAGUCUUGAGACUACAUGGU | – | – | 18.1 | 22.9 |
| AUGAGGGAAGUAGGAUAUGAUCAAGACAUGAGGAUCACCCAUGUAAUGAGGGUGUGUGUCUUUGUUCAGAAGGACUUGUAUCAA | – | – | 60.4 | 60.4 |
| CAAUUGGCACAGAAGGGUGACAUGAGGAUCACCCAUGUAGCGUGGCAUUCAGGAGGAGCCACGCCACAGGAUAUGUGCGGGCAC | 107 | 155 | – | – |
| AAAUCGGCAGGAUAUACAUGAGGAUCACCCAUGUAAAUUUUUCGUUUAACUUGAAUGUGUAGAAGGGCCAUAAA | – | – | 25.6 | 27.1 |
| AAAGCACAUGAGGAUCACCCAUGUGGAAAUAACACAGGAUAUCUGGCCUAAGCUUAGGCGAGAGAAGGGUGACCUA | 88.9 | 223 | – | – |
| AGUAAGAUGCAGAAGGUGUCAGCGAGAGCUACGACAUGAGGAUCACCCAUGUACUAGUGAGAGUACAAGGAUAUGCAUCUUACA | 76.3 | 8.54 | – | – |
| UGAUAACAUGUAGGAUAUCCAGCAUUGACCAUCGGAGAAGGACAUGAGGAUCACCCAUGUACCGAUACAAUGGGAUAUGGGAAU | – | – | 20.1 | 27.2 |
| AAAAAACAUGAGGAUCACCCAUGUGAGGAUAUGUAUAUCCCUAAAAAAGUGUGGGACUACAGAAGGCACUUGGA | – | – | 79.7 | 207 |
| UCUGGUCGAGGAUAUGCAUUCGUGCUUCGGCACGUAAGGUCACAUGAGGAUCACCCAUGUAGAAGGCGACCAGA | – | – | 19.6 | 35.9 |
| GGAUAGGACAGAGGAUAUACGAGCUAGAGAUACUAGCAAAAUUUCCUCACAUGAGGAUCACCCAUGUAGAAGGCUGUCCUAUCG | – | – | 17.5 | 536 |
| UUAUUUUGUCAAGGAUAUGUAUUAUUGAUUUGAAAACAUGAGGAUCACCCAUGUAUAUGGUGGGAACAGAAGGUGAAUAAGUAA | – | – | 248 | 235 |
| AAUUAUUUACAGAAGGAGUAAGAUUAUGUAUUACUAGGAUAUGUAAACAUGAGGAUCACCCAUGUGUUUGUAGGUUUUUUAUGU | – | – | 13.4 | 7.79 |
| UUGGACGUCGUUGGAUAUGUAGGAUAUUCCUACAUGAGGAUCACCCAUGUUGACAUGGAAGAAGGACAGAAGGACGAUGUCCAU | 196 | 6.05 | – | – |
| AUCCGCUCGUCAGGAUAUACGUCACUGCGUCAGCAGUGUGGUAAGAUCACAUGAGGAUCACCCAUGUAGAAGGGACGAGCUGAU | – | – | 13.6 | 276 |
| AGUUAAUAUCGAGGAUAUCUCAUGGAUACAUGAGGAUCACCCAUGUUAAUGGGAGAAGGCGAUAUUAACAGCAUGUUACAUGCA | 28 | 7.38 | – | – |
| UGUCGGAGCAGAGGAUAUUACAUGAGGAUCACCCAUGUAUGAACCAAUAGCGGGAAACAGCAAUGUAAGAAGGCUGCUCCGACA | – | – | 34.6 | 140 |
| CUGGUUGUCGUAGGAUAUGUAGGAUAUUCCUACAUGAGGAUCACCCAUGUUCGCAUGGAAGAAAGACAGAAGGACGAUGACCAU | 1190 | 52.2 | – | – |
| GGUGUGCAGCAGGAUAUCCAUCCGCGGUAUGGUGGAGAAGGGCUGACAUGAGGAUCACCCAUGUGCGUCCUAGG | – | – | 40.3 | 133 |
| CAACCGUUGCAGAAGGUUAAAUAUAUCAACUUAUGGACAACAUGAGGAUCACCCAUGUUUUUGUUGAAGGAUAUGCAAGGGUUG | – | – | 5.89 | 5.71 |
| UAUGUGUGAGGAUAUGGUAAAGAUAAGAUGAUGAAAGAACUCCAGAAGGCACAUGAGGAUCACCCAUGUAGAUA | – | – | 22.8 | 45.6 |
| UGCAUCAAUGAAGGAUAUCUAUGUCCAACAUGAGGAUCACCCAUGUUGAGGAUUACCUAUGUGUAGGAGAAGGUCAAUAUAACU | 6.67 | 6.12 | – | – |
| GCAGGAUAAGUGAGGAUAUACCUAUGGAUACAUAGGUAGAAGGCACAUGAGGAUCACCCAUGUUCCUUGCCUGC | – | – | 13 | 42.7 |
| AUUAUGACCGAGUAAAGCUUCAAAACAUGAGGAUCACCCAUGUAGGAUAUCAGCACGAUAAGUGCUGAGAAGGACAUCUCGGUC | – | – | 14.3 | 15.1 |
| GUCUUGAUAGGAUAUACAUGAGGAUCACCCAUGUCCCACCCGUUACCUCUGGCCCUAUGUAGAAGGAUCGUCUG | – | – | 50.2 | 45.6 |
| ACAUAAAUUCGAGGAUAUCGGUGAAAUAAUUUACGAGAAGGCGAUAAUAGUUAUAGACUUAUAGACAUGAGGAUCACCCAUGUA | 30.3 | 27.6 | – | – |
| UGCAUGUCAGGAUAUCGUGCAUACAACGAAAGUUCUAUGUGCGAGAAGGGACAUGAGGAUCACCCAUGUCUUCG | – | – | 24 | 67.4 |

| Sequence | apparent Kd [1] [nM] | apparent Kd [2] [nM] | apparent Kd [3] [nM] | apparent Kd [4] [nM] |
| --- | --- | --- | --- | --- |
| AGCAUGCAGUAGGAUAUCGAUCCGCAAUAUGAACGAGAAGGACUGACAUGAGGAUCACCCAUGUGCGUCCUAGG | – | – | 16.5 | 19.7 |
| UUUACUUUGUAGAAGGGUGACAUGAGGAUCACCCAUGUGCGUCGCCUGAAAGACCAGGGUACGCCACAGGAUAUACAAAGUAAG | 56.5 | 40.4 | – | – |
| UUUAUAAAUUAGAAGGCGUGAUAAAAUACAAUAAACAUGAGGAUCACCCAUGUGUACCCAUGUUAUGAGGAUAUAGUCAUAUAU | 462 | 377 | – | – |
| AAAGAUGGAGGAUAUACAUGAGGAUCACCCAUGUAGAAAAAAAAUUGGGAAAAAGAAAGUAGAAGGCCAAAAAA | – | – | 41 | 91.1 |
| UGUCGGAGCAGAGGAUAUUACAUGAGGAUCACCCAUGUAUGAAUCAAUAGCUGGAAACAGCAAUGUAAGAAGGCUGCUCCGACA | – | – | 7.86 | 26.6 |
| GGGCGCCACGUAGGAUAUCUUCCGUAUGGGUCCCAUCAUAGCACAUGAGGAUCACCCAUGUGGGUAGAGAAGGACGGUUUGCCG | – | – | 221 | 59.5 |
| AACUCGUCAGGAUAUGCGCGCAGAUAAUACGCUUCGCAAUUGCAGAAGGGACAUGAGGAUCACCCAUGUAAAUA | – | – | 29.8 | 32 |
| ACUAAACGAGGAUAUACUGACAGGCCUCAGACAUACAUCAAACAUGAGGAUCACCCAUGUAGAAGGCGUAAACU | – | – | 37.2 | 36.7 |
| GCACGGUUGCUAGGAUAUCCUUGCGAUUAGCAAGGAGAAGGAGCACAUGAGGAUCACCCAUGUACCUCAAUAAUCCAUCCGUGC | – | – | 14.8 | 14.2 |
| CUAUGAGCGAUAGGAUAUACUGAGAUUGAGUGGGUAGAAGGAUCGAUCGUGUAGAAGACAUGAGGAUCACCCAUGUUACGGGCC | 115 | 147 | – | – |
| UGUCGGAGCAGAGGAUAUUACAUGAGGAUCACCCAUGUAUGAACCAAUAGCUGGAAACAGCAAUGUAAGAAGGCUGCUCCUACA | – | – | 12.5 | 147 |
| AAACACGGACAUGAGGAUCACCCAUGUGGCGAAAGCCUUGGGAGAAGGCCGAUUGCAAAGCAAUCGGAGGAUAUUCAUACCGUG | 1250 | 57 | – | – |
| CGAUGGCAUGUAGGAUAUCGAGCUCAAAGAGCUCGAGAAGGACAUGAGGAUCACCCAUGUGCACACAGACAGUGUGCGCUAUCG | – | – | 37 | 181 |
| UUGGACGUCGUAGGAUAUGUAGGAUAUUCCUACAUGAGGAUCACCCAUGUUGACGUGGAAGAAGGACAGAAGGACGAUGUCCAU | 55.3 | 4.63 | – | – |
| GGUAAAGGCAGCCUCUACCCUGCACAUGAGGAUCACCCAUGUAAGGAUAUCGCCGCGGUAAUGGUCGAGAAGGUAUAUCGGGUU | – | – | 15.9 | 46.5 |
| ACAUGAGGAUCACCCAUGUUUUUCGGGUACUCUUUUUACAGCAAGGAUAUGCAUUAUUUUUUUACGCAGAAGGUGCUUUACGUC | – | – | 114 | 196 |
| CCGAUAAUAGGACAGGAUAUGACUGUCGUCACAUGAGGAUCACCCAUGUCCCGGCAAUGCCACCGUUAGAAGGGUCCUAUCUCGA | 14.9 | 14.6 | – | – |
| GGACCUCCUGAGGAUAUUGCAUCACCCGACUGAUAAGAAGGCAGAACAUGAGGAUCACCCAUGUGGGUACUCGG | – | – | 32.3 | 36.1 |
| GCCUCACAUGAGGAUCACCCAUGUCAGGAUAUAGGAGACGGUAGCUUUGCUGCCAUCGCUAGAAGGGACUGGCU | – | – | 68.2 | 111 |
| UUUCCGCGAGGAUAUGCGGGCUGUGCUUUUCAUUUCUUACCACAUGAGGAUCACCCAUGUAGAAGGUGCUUCUU | – | – | 154 | 136 |
| CCUUGUAUUGAGGAUAUGCGCCGGCUCGCUGGCGCAGAAGGCGGCACAUGAGGAUCACCCAUGUCAGUUCGCGA | – | – | 9.34 | 12 |
| GCGUUGAACGAGAAGGCCAAUACAUGAGGAUCACCCAUGUUUAGAUGUUUUGGAGGAUAUCGUACGUAUUCAAUAUUGCAACGC | – | – | 10.9 | 9.94 |
| CUGCGGUAGGAGAAGGACGGCGGGUUCUUUUCAUACAUGAGGAUCACCCAUGUAGGAUAUCCUACCUCAGGCGGCCUACUACAG | – | – | 7.68 | 10.9 |
| ACAGAAGCACCCGGAACCGGACAAUGAGAAGGCCACGCACAUGAGGAUCACCCAUGUAAAGCUAUGGAGGAUAUCAUGAUGGAU | 40.3 | 5.64 | – | – |
| AAGAAGUGAGGAUAUCGAAGACAGACGAAAAGUCUGUCAAACGAGAAGGCACAUGAGGAUCACCCAUGUAAGAA | – | – | 25.9 | 35.2 |
| AAGUAGGCAGGAUAUACAUGAGGAUCACCCAUGUGCCUAUACAAGGUAAUCUUGGGAGGUAGAAGGGCCUACAA | – | – | 33.9 | 166 |
| AUCAGCGCGUCAGGAUAUACGUCACUGCGUCAGCAGUGUGGUAAGAUCACAUGAGGAUCACCCAUGUAGAAGGGACGAGCUGAU | – | – | 12.8 | 307 |
